From PMC7199890 (European journal of medicinal chemistry, 2019) come the findings set out here.

Usually inhibition stands for the share of the control response that was lost under treatment. In general, Ki refers to the equilibrium dissociation constant of an inhibitor or competing ligand from its target. The low end stands for tighter binding, the high end for weaker binding.

Molecules are shown by their SMILES. Some results are limits rather than exact numbers.

What all share (assay): Radioligand binding
One assay addresses T1, hA3AR (Homo sapiens, UniProt P0DMS8).
T1 sequence (P0DMS8 1-318): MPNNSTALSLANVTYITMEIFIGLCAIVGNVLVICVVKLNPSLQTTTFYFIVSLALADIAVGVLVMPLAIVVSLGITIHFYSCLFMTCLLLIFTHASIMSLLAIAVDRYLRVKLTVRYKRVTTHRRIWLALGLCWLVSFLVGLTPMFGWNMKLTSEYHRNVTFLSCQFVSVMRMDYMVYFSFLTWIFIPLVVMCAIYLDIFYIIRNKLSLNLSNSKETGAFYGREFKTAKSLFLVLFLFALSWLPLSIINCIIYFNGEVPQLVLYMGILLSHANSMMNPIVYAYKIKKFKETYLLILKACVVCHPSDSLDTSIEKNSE
As to conditions: for hA1/hA3 / hA2A/hA3: selectivity ratio of Ki values. The procedure, abridged:
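Displacement of [125I]AB-MECA binding on membranes from CHO cells expressing recombinant hA3AR. […] ADA (3 units/mL) was present during membrane preparation, a 30 min 30 °C preincubation and radioligand incubation. DMSO was ≤2% final. At least six competitor concentrations spanning 3 log units were used. Incubations ended by GF/B filtration and three rinses.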

For another assay, the target named is T2, hA1AR (Homo sapiens, UniProt P30542).
T2 sequence (P30542 1-326): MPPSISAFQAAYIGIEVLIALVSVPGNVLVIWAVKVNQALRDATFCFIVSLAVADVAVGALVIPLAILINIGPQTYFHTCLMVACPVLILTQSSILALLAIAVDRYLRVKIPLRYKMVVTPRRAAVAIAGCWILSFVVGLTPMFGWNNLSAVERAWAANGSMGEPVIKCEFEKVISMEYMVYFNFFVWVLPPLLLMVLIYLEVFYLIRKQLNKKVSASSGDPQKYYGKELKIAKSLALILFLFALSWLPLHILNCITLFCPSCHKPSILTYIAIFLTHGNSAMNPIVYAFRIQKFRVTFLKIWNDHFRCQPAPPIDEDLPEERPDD
As to conditions: read-out: hA1 % of inhibition. The procedure, abridged:
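Membranes came from CHO cells expressing recombinant hA1AR, labelled with [3H]R-PIA. ADA (3 units/mL) was present during membrane preparation, a 30 min 30 °C preincubation and radioligand incubation. Test compound was dissolved in DMSO and diluted in buffer, DMSO ≤2% final. Incubations ended by GF/B filtration and three buffer rinses. The read-out is % inhibition of specific binding at a single concentration.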

The next assay deals with hA2AAR (Homo sapiens, UniProt P29274). The following applies: for hA1/hA2A: selectivity ratio of Ki values.
Chain of hA2AAR (P29274 whole entry): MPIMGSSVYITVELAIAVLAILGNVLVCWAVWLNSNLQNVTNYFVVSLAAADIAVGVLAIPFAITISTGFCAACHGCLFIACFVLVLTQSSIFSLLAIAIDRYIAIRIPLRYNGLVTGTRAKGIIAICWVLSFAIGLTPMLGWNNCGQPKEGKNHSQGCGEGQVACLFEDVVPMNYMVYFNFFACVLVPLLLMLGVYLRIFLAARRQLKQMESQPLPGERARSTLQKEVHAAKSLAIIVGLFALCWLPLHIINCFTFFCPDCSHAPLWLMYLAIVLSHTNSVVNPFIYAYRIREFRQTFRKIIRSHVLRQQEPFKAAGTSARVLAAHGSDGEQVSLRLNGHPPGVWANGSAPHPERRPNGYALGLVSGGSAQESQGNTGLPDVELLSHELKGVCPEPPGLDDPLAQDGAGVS

For the molecule `Cn1cc2c(nc(NC(=O)Nc3ccc(CC(=O)NCCCNC(=S)Nc4ccc(-c5c6ccc(=O)cc-6oc6cc(O)ccc56)c(C(=O)O)c4)cc3)n3nc(-c4ccco4)nc23)n1` [Compound 14, 5-(3-(3-(2-(4-(3-(2-(furan-2-yl)-8-methyl-8H-pyrazolo[4,3-e][1,2,4]triazolo[1,5-c]pyrimidin-5-yl)ureido)phenyl)acetamido)propyl)thioureido)-2-(6-hydroxy-3-oxo-3H-xanthen-9-yl)benzoate], on hA3AR, the hA1/hA3 was above 96 and the hA2A/hA3 came out at 1. In addition, at hA1AR, the inhibition at 10 µM was 27%. On hA2AAR, the hA1/hA2A is above 96.
Consider `Cn1cc2c(nc(NC(=O)Nc3ccc(CC(=O)NCCCCNC(=S)Nc4ccc(-c5c6ccc(=O)cc-6oc6cc(O)ccc56)c(C(=O)O)c4)cc3)n3nc(-c4ccco4)nc23)n1` [Compound 15, 5-(3-(4-(2-(4-(3-(2-(furan-2-yl)-8-methyl-8H-pyrazolo[4,3-e][1,2,4]triazolo[1,5-c]pyrimidin-5-yl)ureido)phenyl)acetamido)butyl)thioureido)-2-(6-hydroxy-3-oxo-3H-xanthen-9-yl)benzoate], for which, at hA3AR, the hA2A/hA3 worked out at 0.82. Also, the inhibition at 10 µM at hA1AR is 28%. Moreover, the hA1/hA2A at hA2AAR is on record as above 129.
Take `Cn1cc2c(nc(NC(=O)Nc3ccc(CC(=O)NCCCCCNC(=S)Nc4ccc(-c5c6ccc(=O)cc-6oc6cc(O)ccc56)c(C(=O)O)c4)cc3)n3nc(-c4ccco4)nc23)n1` [Compound 16, 5-(3-(5-(2-(4-(3-(2-(furan-2-yl)-8-methyl-8H-pyrazolo[4,3-e][1,2,4]triazolo[1,5-c]pyrimidin-5-yl)ureido)phenyl)acetamido)pentyl)thioureido)-2-(6-hydroxy-3-oxo-3H-xanthen-9-yl)benzoate]: at hA3AR, the hA1/hA3 is above 103 and the hA2A/hA3 was 1.1. At hA1AR, the inhibition at 10 µM is 21%. Further, the hA1/hA2A at hA2AAR is recorded as above 94.
Consider `Cn1cc2c(nc(NC(=O)Nc3ccc(CC(=O)NCCOCCOCCNC(=S)Nc4ccc(-c5c6ccc(=O)cc-6oc6cc(O)ccc56)c(C(=O)O)c4)cc3)n3nc(-c4ccco4)nc23)n1` [Compound 17, 5-(3-(2-(2-(2-(2-(4-(3-(2-(furan-2-yl)-8-methyl-8H-pyrazolo[4,3-e][1,2,4]triazolo[1,5-c]pyrimidin-5-yl)ureido)phenyl)acetamido)ethoxy)ethoxy)ethyl)thioureido)-2-(6-hydroxy-3-oxo-3H-xanthen-9-yl)benzoate], for which, on hA3AR, affinity was put at a Ki of 137 nM, the hA1/hA3 is reported as above 73 and the hA2A/hA3 amounted to 0.69. Moreover, the inhibition at 10 µM at hA1AR amounted to 29%. Also, on hA2AAR, the inhibition constant (Ki) is 95.7 nM and the hA1/hA2A is reported as above 94.
For `Cn1cc2c(nc(NC(=O)Nc3ccc(CC(=O)NCCCOCCOCCOCCCNC(=S)Nc4ccc(-c5c6ccc(=O)cc-6oc6cc(O)ccc56)c(C(=O)O)c4)cc3)n3nc(-c4ccco4)nc23)n1` [Compound 18, 5-(3-(1-(4-(3-(2-(furan-2-yl)-8-methyl-8H-pyrazolo[4,3-e] [1,2,4]triazolo[1,5-c]pyrimidin-5-yl)ureido)phenyl)-2-oxo-7,10,13-trioxa-3-azahexadecan-16-yl)thioureido)-2-(6-hydroxy-3-oxo-3H-xanthen-9-yl)benzoate], on hA3AR, the Ki turned out to be 207 nM, the hA1/hA3 is listed as above 48 and the hA2A/hA3 was determined as 0.44. At hA1AR, the inhibition at 10 µM was determined as 32%. Moreover, on hA2AAR, affinity was put at a Ki of 91.5 nM and the hA1/hA2A was above 109.
Consider `C#CCCC(=O)Nc1nc2nn(C)cc2c2nc(-c3ccco3)nn12` [Compound 19, N-(2-(furan-2-yl)-8-methyl-8H-pyrazolo[4,3-e][1,2,4]triazolo[1,5-c]pyrimidin-5-yl)pent-4-ynamide], for which, on hA3AR, the hA1/hA3 is above 909 and the hA2A/hA3 was 16.5. The inhibition at 10 µM on hA1AR stood at 55%.
